# Assay outcomes as filed in PubChem BioAssay.
# Beta2AR agonist: human beta-2 adrenergic receptor agonism by FAP; P07550; Am2.2-beta2AR cells, FAP receptor internalization, flow cytometry; response, % (test concentration not listed); hit rate 0.43% among 340,000; AID 504454;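 active = response above a set limit, near 3 SD of response in nonfluorescent compounds, cut at about 42% in these data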
# Target sequence (P07550 whole entry, looked up): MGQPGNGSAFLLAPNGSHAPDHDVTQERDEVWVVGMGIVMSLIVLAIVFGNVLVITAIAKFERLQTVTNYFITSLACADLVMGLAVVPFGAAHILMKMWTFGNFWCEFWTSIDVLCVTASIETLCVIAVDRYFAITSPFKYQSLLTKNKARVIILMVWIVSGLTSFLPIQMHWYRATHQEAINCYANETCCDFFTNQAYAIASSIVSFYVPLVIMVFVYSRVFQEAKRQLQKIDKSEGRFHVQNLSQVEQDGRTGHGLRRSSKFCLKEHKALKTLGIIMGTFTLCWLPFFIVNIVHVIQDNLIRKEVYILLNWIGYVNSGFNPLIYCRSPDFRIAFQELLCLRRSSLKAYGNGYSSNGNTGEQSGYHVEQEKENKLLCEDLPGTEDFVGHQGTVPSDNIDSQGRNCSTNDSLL
# m5-HT2A agonist: agonists of mouse serotonin 5-HT2A receptor (HTR2A). P35363. CHO-K1 mHTR2A beta-arrestin complementation, luminescence; percent of 30 µM serotonin response. activation, % at 7.6 µM. hit rate 0.66% among 360,000. AID 624169;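 active = activation above a run cutoff, the mean activation of all tested compounds plus 3 SD, cut at about 14% in these data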;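 note: 0% = plate median of compound wells and 100% = 30 µM serotonin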
# TAAR1 ag: human TAAR1 agonism | Q96RJ0 | CHO RD-HGA16 TAAR1, Fluo-8 calcium fluorescence; vehicle wells 0%, saturating PEA agonist 100% | activation, % at 3 µM | hit rate 0.99% among 360,000;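 active = activation above the mean activation of all test compounds in the run plus 3 SD, cut at about 38% in these data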
#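 System: CHO-derived RD-HGA16 cells with stable Gα16 and human TAAR1. Times: 17-24 h plating, Fluo-8 75 min 37 °C, 30 min RT. Measured by: calcium-sensitive Fluo-8 signal, excitation 470-495, emission 515-575 nm. Read-out basis: % activation relative to PEA EC100 response. Control set: DMSO and PEA EC100. Repeats: no replicates (n 1).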
# MC4R antag cAMP: blocks human MC4R cAMP signaling; MC4R-expressing cells, MTII-stimulated cAMP, LANCE TR-FRET; inhibition, % at 6.5 µM; hit rate 0.48% among 360,000; AID 540295;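 active = inhibition above its plate's cutoff, the mean of tested wells on that plate plus 3 SD, cut at about 29% in these data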;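 note: 0% = Melanotan II alone and 100% = Melanotan II plus saturating MCL0020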
#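 System: U2OS cells stably expressing human melanocortin 4 receptor (MC4R). Reagent: Melanotan II challenge after compound preincubation. Doses: 6.5 µM. Times: 30-min compound, 1-h challenge, 1-h detection, room temperature. Measured by: TR-FRET with Eu-cAMP and labeled anti-cAMP, 671 nm. Replicates: singlicate.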
# TAAR1 antag: antagonists of human TAAR1 | CHO RD-HGA16 TAAR1, Fluo-8 calcium fluorescence, antagonist | inhibition, % at 3 µM | hit rate 1.5% among 360,000 | AID 624466;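 active = inhibition above a per-plate cutoff, the mean inhibition of test compounds on that plate plus 3 SD, cut at about 49% in these data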;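 note: 0% = DMSO plus EC80 beta-PEA response and 100% = DMSO alone without agonist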
#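 Assay system: CHO-derived RD-HGA16 cells stably expressing human TAAR1 plus Gα16. Timing: 140 s kinetic read after compound, 140 s after agonist. Technique: kinetic Fluo-8 calcium fluorescence measurement. Measure: % inhibition of agonist calcium response.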
# MC4R barr agon: human MC4R agonism via beta-arrestin. P32245. U2OS MC4R beta-arrestin complementation, luminescence; percent of melanotan II response, DMSO zero. activation, % at 8.9 µM. hit rate 0.98% among 360,000. AID 540308;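 active = activation above a per-plate cutoff, the mean activation of sample wells on that plate plus 3 SD, cut at about 8% in these data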
# MOR ag counter: OPRM1 agonism in mouse HTR2A counterscreen; shares compounds with m5-HT2A agonist; AID 624380; U2OS OPRM1 beta-arrestin PathHunter, luminescence; DMSO 0%, DAMGO 9.3 µM 100%; hit rate 5.3% among 2,300; activation, % at 9.3 µM;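 active = mean activation above the mean of DMSO-only wells plus 3 SD, cut at about 0.5% in these data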
# HTR2A ag conf: mouse HTR2A agonism confirmed; shares compounds with m5-HT2A agonist; CHO-K1 PathHunter beta-arrestin recruitment, luminescence; DMSO 0%, 30 µM serotonin 100%; activation, % at 7.6 µM; hit rate 19% among 2,300; AID 624381;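 active = mean activation across triplicates above the hit threshold derived in the original primary screen, cut at about 15% in these data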
# The depositor's hits bear a star; x = not tested or not shown. Sampled rows, rich in hits. Any-hit rate of the full collection: about 4.3%.
SMILES,Beta2AR agonist,m5-HT2A agonist,TAAR1 ag,MC4R antag cAMP,TAAR1 antag,MC4R barr agon,MOR ag counter,HTR2A ag conf
CC(=O)Nc1ccc(Nc2nnc(-c3ccc(C)c(S(N)(=O)=O)c3)c3ccccc23)cc1,0,-5,-1,6,-2,-2,x,x
CC(C)c1nnc2n1N=C(c1ccc(Cl)cc1)CS2,-11,-8,-4,-9,-24,-2,x,x
C/C(=N\NC(=O)CNc1cccc(C(F)(F)F)c1)c1cccc(Br)c1,-10,2,0,3,-51,-1,x,x
CCCNC(=O)C1(C)CCN(C(=O)/C=C/c2ccccc2)C1 (centres undefined),x,0,0,10,-6,-1,x,x
O=S(=O)(Nc1cccc(Cl)c1)c1ccc(-n2cccn2)cc1,-17,-5,0,-1,15,3,x,x
NC(=O)c1ccc(/C=N/O)[n+](Cc2ccccc2)c1,-2,16*,1,11,-8,0,-1,-3
Cc1nc2sc(C(c3ccco3)N3CC(C)OC(C)C3)c(O)n2n1 (centres undefined),-6,23*,12,0,0,-1,0,-3
Cc1nc(N)nc(N)c1CCCc1ccc(Cl)c(Cl)c1,18,-3,24,1,-27,3,x,x
O=C(CCN1CCN(c2ccccc2)CC1)N/N=C/c1ccc(O)c(O)c1O,2,15*,2,-7,1,0,0,51*
O=S1(=O)c2ccc(Br)cc2OC2CCCN1C2 (centres undefined),x,x,0,x,1,x,x,x
Cc1ccccc1C(=O)N1CCC(C(=O)NN2C(=O)NC3(CCC(C)CC3)C2=O)CC1 (centres undefined),-4,1,0,8,-5,-1,x,x
COc1ccc(OC)c(S(=O)(=O)N/N=C\c2ccc3c(c2)OCO3)c1,4,17*,0,1,-20,-2,-1,-1
Cc1ccccc1S(=O)(=O)N(C)C[C@@H]1OCc2cn(nn2)CCCC(=O)N([C@@H](C)CO)C[C@H]1C,x,x,0,x,5,x,x,x
COc1cccc(Nc2nc(-c3ccccc3)nc3ccccc23)c1,-1,-2,2,14,8,2,x,x
CC(=O)c1ccc(OC(=O)c2ccc(Br)o2)cc1,3,2,29,-2,19,-1,x,x
Cc1c(C(=O)Nc2ccc(-c3nnc4n3CCCCC4)cc2)oc2ccc(Br)cc12,-13,18*,-2,6,-2,1,0,2
O=C(OCc1cccc(F)c1)c1ccc2c(=O)n3c(nc2c1)CCC3,8,18*,4,4,10,-1,-1,-4
O=C(Nc1ccc2c(c1)OCCO2)C(CCc1ccccc1)N(Cc1ccccc1)Cc1ccccc1 (centres undefined),x,18*,3,x,-31,x,-1,-6
CCc1ccc(OCC(=O)NNC(=O)C2CCN(c3ncnc4sc(C)c(C)c34)CC2)cc1,-1,-2,6,-2,30,-3,x,x
CC(C)c1cc(C(=O)Nc2cc(Cl)ccc2O)no1,6,4,0,8,17,3,x,x
CCOC(=O)N1CCN(Cc2ccc3c(c2)OCO3)CC1,0,37*,2,-1,-4,0,-1,107*
Cn1cnnc1SCc1ccc(C(=O)N/N=C(/CCC(=O)O)c2ccc(C(C)(C)C)cc2)cc1,4,13,2,9,-5,-1,x,x
CCOC(=O)CSc1nc2sc3c(c2c(=O)n1CC)CC(C)(C)OC3,-5,23*,5,9,18,0,0,-1
CCC(=O)N1CCN(c2ccc(NC(=O)COc3ccc(C)cc3C)cc2)CC1,-3,6,12,6,7,0,x,x
CNC(=O)/C(C#N)=C/c1c(N2CCN(c3cccc(Cl)c3)CC2)nc2c(C)cccn2c1=O,13,19*,3,-1,-8,0,-1,0
SMILES,Beta2AR agonist,m5-HT2A agonist,TAAR1 ag,MC4R antag cAMP,TAAR1 antag,MC4R barr agon,MOR ag counter,HTR2A ag conf
Cc1nn(CC(=O)NCCc2cccs2)c(=O)c2nn(-c3ccccc3)c(C)c12,2,-4,27,2,0,1,x,x
COc1cc2c3nnc(-c4ccc(F)cc4)c-3cn(Cc3ccccc3)c2cc1OC,-656,25*,-1,5,0,2,0,7
COc1ccc(C2C(C#N)=C(N)Oc3cc(N)ccc32)cc1 (centres undefined),-2,0,2,7,-12,-2,x,x
CCOC(=O)C1CCN(C(=O)CN2C(=O)CSc3ccc(S(=O)(=O)N4CCOCC4)cc32)CC1,-4,35*,5,0,14,-2,0,-1
CCN(c1ccc(OC)cc1)S(=O)(=O)c1ccc2c(c1)CCN2C(=O)CCC(=O)O,-9,14*,9,6,4,1,0,0
CN(CC(=O)Nc1ccccc1Br)C(=O)c1cc2c(s1)CCCCC2,7,17*,1,7,2,-1,0,0
COc1ccc(NC(=O)CN(C)CC(=O)NCC(=O)Nc2ccc(F)cc2)cc1,-9,16*,3,-1,0,-4,-1,-3
O=C(NCc1ccc(F)cc1)C1CCCN(S(=O)(=O)c2cccc3nonc23)C1 (centres undefined),0,17*,0,5,-16,2,-1,-4
CCn1c(=O)c(C(=O)CN2CCN(S(=O)(=O)c3ccc(C)cc3C)CC2)c(N)n(Cc2ccccc2)c1=O,2,16*,2,12,-1,3,0,-5
Cc1sc2nc(SCc3ccc(C(=O)O)cc3)n(Cc3ccco3)c(=O)c2c1C,0,16*,-3,2,-65,-1,0,8
CCOc1ccccc1N1CC(C(=O)N(C)Cc2cccnc2)CC1=O (centres undefined),-12,1,1,-3,-12,0,x,x
COC(=O)C[C@@H]1C[C@H]2c3cc(NC(=O)Nc4ccccc4F)ccc3O[C@H]2[C@H](CO)O1,x,3,0,-1,6,1,x,x
Cc1nc2sc(C(c3ccccc3)N3CCN(CCO)CC3)c(O)n2n1 (centres undefined),6,32*,3,10,-10,-1,-1,-3
COCCC(=O)N1CCC(Oc2ccc(C(=O)NCCn3cccn3)cc2)CC1,6,1,1,4,-38,5,x,x
Cc1ccn2cc(C(=O)N3CCCC(Nc4ccc(F)cc4)C3)nc2c1 (centres undefined),-11,18*,0,7,4,-2,-1,1
O=C(NCCc1ccc(Cl)cc1)c1ccc2c(=O)[nH]c3c(C(=O)NCC4CCCO4)sc(=S)n3c2c1 (centres undefined),x,x,-1,x,1,x,x,x
